One assay relates to A549. Description: Cytotoxicity against human A549 cells by MTT assay. Format: functional, cell-based. Summed up: (§1)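 Tumor cell lines from ATCC. Viability measured by MTT colorimetric method in duplicate, with doxorubicin as positive control. Read-out reported as IC50.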
(In general: Tetrazolium assays rely on reduction of a dye to a coloured formazan, in cell work by metabolically active cells.)

The subject of a further assay is Ca9-22. The assay can be described thus: Cytotoxicity against human Ca9-22 cells by MTT assay. The class given is functional, cell-based. The method, boiled down:
as §1

A short description of assay [1]: Cytotoxicity against human Hep3B cells by MTT assay. Format: functional, cell-based, Hep 3B2. The method, boiled down:
as §1

Assay [2] deals with RAW264.7. Description: Antiinflammatory activity in mouse RAW264.7 cells assessed as accumulation of LPS-induced COX-2 at 10 uM by immunoblot analysis. The class given is functional. Summed up: (§2)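 RAW264.7 macrophages (ATCC) stimulated with LPS, with test compound at 10 μM. iNOS and COX-2 protein levels measured by western blotting. Levels expressed as % of cells treated with LPS alone.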
For orientation: A western blot detects proteins with antibodies after separation by electrophoresis.

Assay [3] has as its system RAW264.7. The assay can be described thus: Antiinflammatory activity in mouse RAW264.7 cells assessed as accumulation of LPS-induced iNOS at 10 uM by immunoblot analysis. The class given is functional. The method, boiled down: as §2
The test system of a further assay is MDA-MB-231. The assay can be described thus: Cytotoxicity against human MDA-MB-231 cells by MTT assay. Format: functional, cell-based. Summed up: as §1
The next assay deals with HepG2. The assay can be described thus: Cytotoxicity against human HepG2 cells by MTT assay. Format: functional, cell-based. Summed up:
as §1

The subject of a further assay is MCF7. The assay can be described thus: Cytotoxicity against human MCF7 cells by MTT assay. The class given is functional, cell-based. Summed up: as §1

In the case of `C=C1C[C@H]2O[C@H]([C@@H]3[C@@H]([C@@H](C)COC(=O)CCC)CC=C(C)[C@@H]32)[C@](C)(OC(=O)[C@H](O)CC)CC[C@@H]1O` [HIRSUTALIN A], the IC50 with A549 turned out to be 28 µM; in the assay with Ca9-22 it was 35 µM; in assay [1], 29 µM.

Take `C=C1CC[C@H]([C@@H](C)COC(C)=O)[C@@H]2[C@H]1[C@H]1CC(=C)[C@@H](O)CC(OC(=O)C(CC)OC(=O)CCC)[C@@](C)(O)[C@@H]2O1` (some centres not stated) [HIRSUTALIN B]: the Activity with RAW264.7 [2] came to 49%; with RAW264.7 [3], 6.8%.

As for `C=C1CC[C@H]([C@@H](C)CO)[C@@H]2[C@H]1[C@H]1CC(=C)[C@@H](O)CC[C@@](C)(OC(=O)C(CC)OC(=O)CCC)[C@@H]2O1` (some centres not stated) [HIRSUTALIN C], in the assay on RAW264.7 [3], the Activity is reported as 43.6%.

Take `C=C1CC[C@H]([C@@H](C)CO)[C@@H]2[C@H]1[C@H]1CC(=C)[C@@H](O)CC[C@@](C)(OC(=O)C(CC)OC(C)=O)[C@@H]2O1` (some centres not stated) [HIRSUTALIN D]: the Activity in the assay on RAW264.7 [3] came to 3.3%.

On to `CCCC(=O)O[C@]1(C)CC[C@H](O)[C@@](C)(O)C[C@H]2O[C@@H]1[C@H]1[C@@H]2C(C)=CC[C@@H]1C(C)C` [HIRSUTALIN E], for which the IC50 with MDA-MB-231 stood at 41 µM; with HepG2 it was 4.7 µM; with A549, 34 µM; with Ca9-22, 34 µM; in assay [1] it was 14 µM; with MCF7, 35 µM.

Take `C=C1CC[C@H]([C@@H](C)CO)[C@@H]2[C@H]1C(=O)C[C@@](C)(O)[C@H]1CC[C@@](C)(OC(=O)C(CC)OC(=O)CCC)[C@@H]2O1` (some centres not stated) [HIRSUTALIN F]: the IC50 is 29 µM in the assay on HepG2, 29 µM in assay [1] and 32 µM in the assay on MCF7.

`C=C1CC[C@H]([C@@H](C)COC(C)=O)[C@@H]2[C@H]1[C@H]1C[C@](C)(O)[C@@H](O)CC[C@@](C)(OC(=O)CCC)[C@@H]2O1` [HIRSUTALIN H]: in the assay with RAW264.7 [3], the Activity came to 32.3%.

In general, IC50 refers to the point on the concentration scale where inhibition reaches its midpoint. High values mean lower potency, low ones higher potency.

The record behind these values is ChEMBL document CHEMBL1629413, “Hirsutalins A-H, eunicellin-based diterpenoids from the soft coral Cladiella hirsuta” (J Nat Prod, 2010).
